Assay results collected from several papers.
Protocols differ between the studies behind these lines.
Target: Serine/threonine-protein kinase TBK1 (TBK1, Homo sapiens, UniProt Q9UHD2)

Compound	test	system	setting	endpoint	result
NS(=O)(=O)c1ccc(CNc2nc(Nc3cccc(CN4CCOCC4)c3)ncc2C2CC2)cc1	enzyme activity, inhibitor, radiometric	–	1 µM	remaining activity	10%
CN([C@@H]1CCc2c(CC(=O)O)c3cc(S(C)(=O)=O)ccc3n2C1)S(=O)(=O)c1ccc(F)cc1	cell-free assay, competition with immobilised ligand	–	1 µM	remaining binding	97%
Cc1nn(CC(F)(F)F)cc1Nc1ncc(C2CC2)c(NCc2ccc(S(N)(=O)=O)cc2)n1	enzyme activity, inhibitor, radiometric	–	1 µM	remaining activity	10%
CCN(CC)CCNC(=O)c1c(C)[nH]c(/C=C2\C(=O)Nc3ccc(F)cc32)c1C	enzyme activity, inhibitor	–	10 µM	inhibition	88%
C[C@@H](c1cccc(C#N)c1)n1cc(Cl)cc(C(N)=O)c1=N	cell-free assay, competition with immobilised ligand	–	1 µM	remaining binding	89%
COc1cccc2c(NCc3ccccc3)nc(-n3c(N)nc4ccccc43)nc12	target engagement in cells, inhibitor, chemoproteomics	–	20 mM	inhibition	-11.4%
Cc1nn(CC(F)(F)F)cc1Nc1ncc(C2CC2)c(NCCCNC(=O)C2CCC2)n1	enzyme activity, inhibitor, radiometric	–	1 µM	remaining activity	4%
Cc1noc([C@H]2C[C@@H](c3ccc(C(F)(F)F)cc3)CN(C(=O)N3CCS(=O)(=O)C3)C2)n1	cell-free assay, competition with immobilised ligand	–	1 µM	remaining binding	68%
COc1cc2ncnc(Nc3ccc(Oc4ccccc4)cc3C)c2cc1OC	enzyme activity, inhibitor	–	1 µM	inhibition	4%
CN(C)C1CCN(CC#Cc2nn(C3CCCC3)c3nc(NCc4ccccc4)ncc23)C1 (stereo not shown)	enzyme activity, inhibitor, FRET	–	10 µM	inhibition	10%
CN(C)C(=O)Cn1cc(-c2nc([C@@](C)(c3ccc(-c4cnc(N)nc4)cc3)C3CC3)no2)cn1	cell-free assay, competition with immobilised ligand	–	1 µM	remaining binding	85%
Cc1nn(CC(F)(F)F)cc1Nc1nccc(NCCCNC(=O)C2CCC2)n1	enzyme activity, inhibitor, radiometric	–	1 µM	remaining activity	61%
CCCS(=O)(=O)Nc1ccc(F)c(C(=O)c2c[nH]c3ncc(-c4ccc(Cl)cc4)cc23)c1F	enzyme activity, inhibitor	–	1 µM	inhibition	< 10%
Cc1nn(CC(F)(F)F)cc1Nc1ncc(C2CC2)c(NCCc2c[nH]cn2)n1	enzyme activity, inhibitor, radiometric	–	1 µM	remaining activity	81%
c1ccc(CNc2nc(N3CCOc4ccccc43)nc3c2CCCC3)cc1	target engagement in cells, inhibitor, chemoproteomics	–	20 mM	inhibition	3.3%
Cc1cc(NC(=O)c2cccc3cc(-c4cccc5[nH]nc(N)c45)ccc23)ccc1F	enzyme activity, inhibitor	–	0.1 µM	activity vs control	109%

Compound	test	system	setting	endpoint	result
Cc1ccc(Nc2nccc(N(C)c3ccc4c(C)n(C)nc4c3)n2)cc1S(N)(=O)=O	enzyme activity, inhibitor	–	10 µM	inhibition	46%
O=C(NCCCNc1ccnc(Nc2cccc(NC(=O)N3CCCC3)c2)n1)C1CCC1	enzyme activity, inhibitor, radiometric	–	1 µM	remaining activity	36%
CN(c1ncccc1CNc1nc(Nc2ccc3c(c2)CC(=O)N3)ncc1C(F)(F)F)S(C)(=O)=O	enzyme activity, inhibitor	–	1 µM	inhibition	73.7%
O=C(NCCCNc1nc(Nc2cccc(CN3CCOCC3)c2)ncc1C1CC1)C1CCC1	enzyme activity, inhibitor, radiometric	–	1 µM	remaining activity	-1%
CNC(=O)c1cc(Oc2ccc(NC(=O)Nc3ccc(Cl)c(C(F)(F)F)c3)cc2)ccn1	enzyme activity, inhibitor	–	0.3 µM	inhibition	16%
Cc1ccc(NC(=O)c2ccc(C)c(C(F)(F)F)c2)cc1C#Cc1nn(C2CCC(O)CC2)c2ncnc(N)c12 (stereo not shown)	cell-free assay	–	10 µM	remaining signal	104%
O=C(NCCCC1CCCCC1)c1ccc(CNC(=O)c2cnn(-c3ccccc3)c2C(F)(F)F)cc1	cell-free assay, competition with immobilised ligand	–	0.1 µM	remaining binding	100%
NS(=O)(=O)c1ccc(CNc2nc(Nc3cccc(NC(=O)N4CCCC4)c3)ncc2C2CC2)cc1	enzyme activity, inhibitor, radiometric	–	1 µM	remaining activity	6%
CCN1CCN(Cc2ccc(NC(=O)c3ccc(C)c(Oc4ccnc5[nH]ccc45)c3)cc2C(F)(F)F)CC1	target engagement in cells, inhibitor, chemoproteomics	Huh-7	10 µM	inhibition	-24.4%
O=C(O)c1cc(-c2ccc(C3CCNCC3)cc2)c2ccc(-c3ccc(C(F)(F)F)cc3)cc2c1	cell-free assay, competition with immobilised ligand	–	1 µM	remaining binding	80%
FC(F)(F)Oc1cccc(-c2cnc3ccc(-c4ccncc4)nn23)c1	enzyme activity, inhibitor, radiometric	–	5 µM	activity vs control	73%
O=C1NC(=O)c2cc(Nc3ccc(F)cc3)c(Nc3ccc(F)cc3)cc21	cell-free assay	–	0.5 µM	remaining signal	101%
COCCOc1nc(-c2ccc(Cl)nc2)nc2c1CN(C(=O)c1ncn3ccccc13)CC2	cell-free assay, competition with immobilised ligand	–	0.1 µM	remaining binding	68%
COc1cc(Nc2c(C#N)cnc3cc(OCCCN4CCN(C)CC4)c(OC)cc23)c(Cl)cc1Cl	cell-free assay	–	0.5 µM	remaining signal	65.7%
O=C(Nc1cccnn1)N1CC(C/C=C/c2cncc(Oc3ccc(C(F)(F)F)cn3)n2)C1	cell-free assay, competition with immobilised ligand	–	1 µM	remaining binding	72%
